Screening results deposited in PubChem BioAssay by several laboratories.
Hsp70 act – switches on Hsp70 transcription; activation, % at 10 µM; AID 1203; HeLa Hsp70 promoter luciferase reporter, luminescence; scaled: vehicle 0, proteasome-inhibitor control 100%; 0.04% of 200,000 active;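 active = activation above the mean across all tested compounds plus 3 SD, cutoff set per campaign, cut at about 5.5% in these data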
HSF1 inh – HSF1 inhibition; NIH3T3-HGL HSE-luciferase, MG132-induced, luminescence 8 h; stronger effect = lower value; activity change, negative = inhibition, % at 7.5 µM (by protocol); 0.77% of 300,000 active; AID 2098;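 active = more than half of replicate wells show activity change below -50%, luminescence cut by over half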;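 also: luciferase reports HSF-1 transcriptional activity via heat shock element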
T cruzi repl – T. cruzi replication inhibition; T. cruzi beta-gal in NIH3T3, luminescence, 90 h; inhibition, % (concentration not given with the values); 1.4% of 300,000 active; AID 1885;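 active = mean inhibition across valid replicates above about 55%, limit read from the data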;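 also: signal also drops with host cell toxicity which is not excluded here; higher percent means less beta-gal luminescence so fewer parasites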
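System: mouse NIH/3T3 fibroblasts infected with β-gal-expressing T. cruzi Tulahuen C4 / Input: NIH/3T3 cells, 5,000 per well / Buffer or medium: Low-serum DMEM with 2% FBS / Probe or stimulus: 5000 reporter trypomastigotes per well / Schedule: ≥90 h infection period, 3 h prior cell attachment / Measured by: GalScreen luminescence, 60 min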
HSF1 activator – increases HSF-1 driven luciferase reporter signal. activation, % at 9 µM. AID 504408. 1.7% of 300,000 active. NIH3T3-HGL HSF-1 luciferase reporter, MG132, 8 h; 100% = twice DMSO control signal;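 active = mean replicate activation of at least 50% with a set share of replicates each reaching 50%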
L major viab – inhibitors of Leishmania major promastigote growth. inhibition, % at 10 µM. Leishmania major promastigotes, resazurin fluorescence viability. AID 1063. 9% of 200,000 active; in the data active = inhibition above about 50%;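 also: promastigotes grown with compound for 44 hours at 28 °C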
A number is an active result; . = inactive; / = not tested or not shown. Many of the other results were omitted from the sample, so hits are more common in it than they were.

SMILES	Hsp70 act	HSF1 inh	T cruzi repl	HSF1 activator	L major viab
CC1(C)C2CCC1(CS(=O)(=O)N1CCC(C(=O)O)CC1)C(=O)C2 (centres undefined)	/	.	.	.	/
Cc1nn(C)cc1C(C(=O)NC1CCCCC1)N(C(=O)Cc1cccs1)c1ccc(Cl)cc1 (centres undefined)	.	.	.	.	85
Oc1[nH]c2ccccc2c1N=Nc1ccc(C(F)(F)F)cn1	.	.	.	.	55.0
CCN1CCN(c2nc3sc4c(c3c(=O)n2-c2ccc(OC)cc2)CCCCC4)CC1	.	.	.	.	97.8
O=C(Cc1cccs1)N/N=C/C(Br)=C/c1ccccc1	.	.	.	106	.
O=C(CCc1c[nH]c2ccccc12)NCCc1ccccc1	/	.	.	.	/
c1ccc2c(c1)oc1c(N3CCOCC3)ncnc12	.	.	.	.	.
OCCCCNCc1ccc(OCc2ccccc2Cl)cc1	.	.	.	.	97.2
CCn1c(CNC(=O)c2ccccc2OC)nnc1SCC(=O)c1ccc(F)cc1	/	.	.	.	/
Cc1cc(S(=O)(=O)NCC(C)C)ccc1OCC(=O)NCC1CCCO1 (centres undefined)	.	.	.	.	59
O=C(Cn1c(=O)oc2cc(S(=O)(=O)N3CCCCCC3)ccc21)NC1CCCCC1	/	.	.	.	.
O=C1Nc2ccccc2/C1=C/c1cccnc1	.	.	.	.	78
COC(C(=O)Nc1ccc(S(=O)(=O)Nc2cccc3ccccc23)cc1)c1ccccc1 (centres undefined)	.	.	.	55	.
O=C(COc1ccc(F)cc1F)N1CCCCCCC1	/	.	.	.	/
O=S(=O)(Cc1ccccc1)N1CCc2ccccc21	.	.	.	.	100.3
CN(C)CCCNC(=S)Nc1ccc(-c2ccccc2)cc1	/	.	.	.	/
CN(C)S(=O)(=O)c1cccc(COC(=O)Cc2c(F)cccc2Cl)c1	/	.	.	.	/
COc1ccccc1NC(=O)COc1cccc2c1CCNC2=O	/	.	.	.	/
CCCNC(=O)Nc1ccc(C)cc1C	/	.	.	51.4	/
O=C(N[C@@H](Cc1c[nH]c2ccccc12)C(=O)O)c1ccc(Cl)cc1	.	.	.	.	.
CCOc1ccc(NC(=O)c2ccc(NC(=S)NC3CCCCC3)cc2)cc1	.	.	.	.	.
O=C(Nc1ccc2c(c1)CCC2)c1ccc(Cl)nc1	.	.	.	.	.
CCCCC(=O)Nc1nc(C)c(-c2csc(Nc3cc(Cl)ccc3OC)n2)s1	.	.	.	.	.
CNC(CC(C)C)C(=O)NC1C(=O)NC(CC(N)=O)C(=O)NC2C(=O)NC3C(=O)NC(C(=O)NC(C(=O)O)c4cc(O)cc(O)c4-c4cc3ccc4O)C(O)c3ccc(c(Cl)c3)Oc3cc2cc(c3OC2OC(CO)C(O)C(O)C2OC2CC(C)(N)C(O)C(C)O2)Oc2ccc(cc2Cl)C1O (centres undefined)	/	.	.	.	/
COc1ccc(CNC(=O)CCc2c(C)nc3cc(-c4ccccc4OC)nn3c2C)cc1	/	.	.	.	/
SMILES	Hsp70 act	HSF1 inh	T cruzi repl	HSF1 activator	L major viab
Cc1cc(C)nc(NC(=O)CSc2nn(-c3ccccc3)c(=S)s2)n1	/	.	.	.	/
CCC(=O)NC(c1cccs1)c1cc([N+](=O)[O-])c2cccnc2c1O (centres undefined)	.	.	.	.	.
COC(=O)C1=C(N)OC2=C(C(=O)CCC2)C1c1ccc2c(c1)OCO2 (centres undefined)	/	.	.	.	/
COc1ccc(C2c3ccc4ccccc4c3Oc3ncn(CCN(C)C)c(=N)c32)cc1 (centres undefined)	/	.	59.1	.	/
COc1cc(/C=C/C(=O)N2C(=O)c3cccc(N)c3C2=O)cc(OC)c1OC	.	.	.	130.2	.
O=c1[nH]c(CN2CCN(C/C=C/c3ccccc3)CC2)nc2ccccc12	.	.	72.1	.	.
CC(C)Oc1ccc(C(=O)CCN2CCOCC2)cc1	/	.	.	.	/
CSc1ccc(-c2nc3cnccn3c2Nc2ccc3c(c2)OCO3)cc1	.	.	.	.	100
Cc1cccc(CS(=O)(=O)Cc2ccc(C(=O)NCc3cccs3)o2)c1	.	-71	.	.	.
CCOC(=O)c1ccc(N2C(=O)Cc3ccccc3C2=O)cc1	/	.	.	.	/
NC(=O)[C@@H]1CC2(CC(c3cccc(NC(=O)CC(c4ccccc4)c4ccccc4)c3)=NO2)CN1C(=O)c1ccc(Cl)cc1 (some centres undefined)	/	.	57.5	.	/
OCCNCCCOc1cc(Cl)ccc1Cl	.	.	.	.	.
CNCC/C=C1/c2ccccc2CSc2ccccc21	.	.	.	.	90.3
Cc1ccccc1CC1(CO)CCCN(C(=O)c2ccc3ncccc3c2)C1 (centres undefined)	.	.	.	.	.
CCOC(=O)N1CCN(S(=O)(=O)c2ccc(C(=O)NNc3nc4c(C)cccc4s3)cc2)CC1	.	.	.	.	.
C#CCSc1ncc(S(=O)(=O)c2ccccc2)c(=O)[nH]1	.	.	.	.	.
CC(Oc1ccc(Br)cc1)C(=O)NC1CCN(Cc2ccccc2)CC1 (centres undefined)	/	.	57.7	.	/
Cc1cc(Br)c(NC(=O)COC(=O)CSc2nnc(-c3ccc(Cl)cc3)o2)c(Br)c1	.	.	.	.	52
Cc1ccc(C(=O)Nc2nc3c(s2)CCCC3)o1	.	.	.	60	.
CC(CS(=O)(=O)c1ccc2ccccc2c1)N1CCN(C2CCCCC2)CC1 (centres undefined)	.	/	/	/	82
Cc1ccc(S(=O)(=O)ON2C(=O)c3ccccc3C2=O)c(C)c1	.	/	/	/	.
Cc1ccc(C)n1-c1ccc(NC(=O)c2ccccc2)cc1	.	.	.	.	58.4
Cc1ccnc(NC(=O)c2cc3ccccc3oc2=O)c1	.	.	.	67	.
CCOC(=O)c1c(C)[nH]c(C2=NNC(=Nc3cccc(Cl)c3)SC2)c1C	.	-75	.	.	.
CC(=O)c1cccc(NC(=O)CN2CCc3cc4c(cc3C2C)OCCCO4)c1 (centres undefined)	/	.	.	.	/
SMILES	Hsp70 act	HSF1 inh	T cruzi repl	HSF1 activator	L major viab
COc1ccc(NC(=S)N(CCCN2CCOCC2)C(C)c2cc3ccccc3o2)cc1 (centres undefined)	.	.	.	.	72
CN(Cc1cn(-c2ccccc2)nc1-c1ccc(Cl)cc1)C(=O)CCC(=O)O	.	.	.	.	.
CCCC1=[N+](CC(=O)c2ccccc2)CCn2c(C)ccc21	.	.	.	.	90
CN1C(=O)c2ccccc2OC1(C)Cc1ccccc1 (centres undefined)	.	.	.	.	.
CC(C)(C)NC(=S)Nc1ccc(Br)cc1	.	.	.	.	.
COc1cccc(NC(=O)N(CCCN2CCOCC2)C(C)c2cc3cccc(OC)c3o2)c1 (centres undefined)	.	.	.	.	.
COc1ccc(NS(=O)(=O)c2cccc(C(=O)OCC(=O)N3CCN(c4ccc(OC)cc4)CC3)c2)cc1	/	.	.	.	/
COc1cc2nc(C3CCC3)n(NC(=O)c3ccco3)c(=O)c2cc1OC	.	.	.	.	.
Cc1cccc(C(C)(C)C)c1OCCn1ccnc1	.	.	.	.	99
COCCn1c(SCC(=O)Nc2sccc2C(N)=O)nnc1-c1ccncc1	.	/	/	/	.
CCN(CCC(=O)Nc1cc([N+](=O)[O-])ccc1OC)Cc1ccccc1	.	.	.	.	67.4
Cc1ccc(-c2nn(-c3ccccc3)c3[nH]c(=O)c(CNCc4ccccc4)cc23)cc1	.	.	.	.	97
Cc1ccc(SCC(=O)Nc2cccc(NC(=O)c3ccco3)c2)cc1	.	.	.	.	77.2
